Source: PubChem (several laboratories)
Hits are enriched below; roughly 1.5% of the tested compounds scored in any of these assays.
MEX-5 binding – MEX-5 zinc finger RNA-binding disruptors – biochemical, C. elegans, fluorescence polarization, MLPCN library, primary screen. MEX-5/FITC-TCR2 RNA binding; stronger effect = lower value. actives 0.38% (n = 300,000). AID 1832, 2009. activity score (negative = inhibition of binding), % at 10 µM;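 active = inhibition past about -25% in most replicates, and total fluorescence under double the plate's negative control median, limit read from the data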;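 also: 0% = DMSO and -100% = 5 µM competing unlabeled TCR2 RNA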
Target sequence (Q9XUB2 whole entry, looked up): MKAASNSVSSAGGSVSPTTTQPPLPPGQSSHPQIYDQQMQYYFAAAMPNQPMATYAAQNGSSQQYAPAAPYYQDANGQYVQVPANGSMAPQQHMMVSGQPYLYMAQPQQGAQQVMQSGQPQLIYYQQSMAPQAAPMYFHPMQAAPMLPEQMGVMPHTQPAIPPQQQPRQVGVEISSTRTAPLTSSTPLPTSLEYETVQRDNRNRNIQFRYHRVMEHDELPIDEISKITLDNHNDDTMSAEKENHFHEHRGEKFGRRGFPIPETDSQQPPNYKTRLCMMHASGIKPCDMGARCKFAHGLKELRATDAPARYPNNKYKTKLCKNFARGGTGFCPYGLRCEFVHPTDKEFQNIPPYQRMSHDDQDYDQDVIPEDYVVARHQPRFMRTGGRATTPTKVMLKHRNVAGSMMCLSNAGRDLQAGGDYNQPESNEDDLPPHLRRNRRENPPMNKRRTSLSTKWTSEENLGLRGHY
HCV core dimer – inhibitors of HCV core protein dimerization, primary screen, biochemical, TR-FRET, high-throughput; TR-FRET GST/Flag-core106 dimerization, 1536-well; inhibition, % at 5 µM; actives 0.33% (n = 300,000); AID 1899, 2009;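 active = inhibition above the mean of all tested compounds plus 3 SD, set per screening campaign, cut at about 45% in these data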
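Material: Tagged HCV core106 pair (GST and Flag) | Amount: GST-core106 13.5 nM, Flag-core106 17 nM | Medium: KF-containing HEPES buffer, pH 7.45, DTT, CHAPS, BSA | Reagent: Eu donor and XL665 acceptor anti-tag antibodies | Schedule: 4 h at 22.5 °C | Technique: Time-resolved FRET, ex 340 nm, em 617 and 671 nm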
DNA FID counter – compounds displacing fluorescent DNA intercalator, primary screen, artefact control for HCV NS3 helicase inhibitor project, biochemical, FID fluorescence | actives 0.17% (n = 290,000) | inhibition, % at 7.9 µM | DNA fluorescent intercalator displacement; in the data active = inhibition above about 37%;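 also: 0% = vehicle and 100% = reference compound; higher means more ethidium bromide displaced from hairpin DNA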
NRP1-CendR mod – modulators of CendR peptide binding to NRP-1, primary screen, biochemical, fluorescence polarization, uHTS. Neuropilin-1 (Homo sapiens), O14786. FAM-RPARPAR peptide binding to NRP-1. inhibition, % at 25 µM. actives 0.85% (n = 360,000);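 active = inhibition or corrected inhibition above about 18%, plus a signal ratio from 0.5 to 1.5, limit read from the data, passing the limit was not always enough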
The depositor's hits bear a star; . = not tested or not shown.

SMILES	MEX-5 binding	HCV core dimer	DNA FID counter	NRP1-CendR mod
CC1(C(=O)Nc2cccc(NS(C)(=O)=O)c2)CCN1Cc1ccccc1OC(F)F (stereo unspecified)	.	.	.	-1
COc1cccc2cc(C(C)N(CCCN3CCOCC3)C(=S)Nc3c(C)cccc3C)oc12 (stereo unspecified)	-1	-2	14	-6
Cc1c(C)n2c(SCC(=O)NC3CCCCC3)nnc2[nH]c1=O	2	-1	.	-6
COc1ccccc1CN(C)C[C@H]1OCc2cnnn2CCCC(=O)N([C@@H](C)CO)C[C@@H]1C	.	.	.	0
O=C(N/N=C/C=C/c1ccc([N+](=O)[O-])cc1)c1cccs1	-72*	49*	5	-60
O=C(O)C[C@H]1c2cc(F)ccc2S(=O)(=O)N1C1CCCCC1	1	-4	.	25*
CCC(=O)OC1(C)C(=O)C=C2C=C(CCCC(=O)OC)OC=C2C1=O (stereo unspecified)	-31*	53*	.	-6
N=c1c2c(n(Cc3ccc(Cl)cc3)c3c1CCC3)CCC2	-2	-4	13	8
COc1cc2c3nnc(-c4ccccc4)c-3cn(Cc3ccccc3F)c2cc1OC	-59*	12	17	.
C#CCOCCOCCOCCNc1nc(N2CCN(C(=O)[C@H](CCCCN)n3cc(CN)nn3)CC2)nc(N2CCN(C(=O)[C@H](CCCCN)n3cc(CN)nn3)CC2)n1	.	.	.	32*
CCOC(=O)C1(C)CCCN(C(=O)c2cccc(C#N)c2)C1 (stereo unspecified)	.	.	.	8
O=S1(=O)c2ccccc2N=NN1Cc1cc(Cl)cc(Cl)c1	-1	46*	-6	.
CCOCc1cc(CN2CCC(n3nccc3NC(=O)C3CC3)CC2)ccc1OC	3	.	11	8
CC1(c2nnc(-c3ccc(F)cc3)o2)CC(c2ccc(F)cc2)=NO1 (stereo unspecified)	2	5	.	24*
Cc1ccc(-n2nc(C(=O)NCc3ccco3)c3c4ccccc4n(C)c3c2=O)cc1	-4	47*	-12	8
O=[N+]([O-])c1ccc(Cc2ccncc2)cc1	1	3	2	26*
O=C(NCC1CC1)c1ccc(-n2ccnc2)c2ccoc12	.	.	.	-6
O=[N+]([O-])c1c(Nc2ccccc2O)cc(Cl)c2nonc12	2	.	4	11
COc1ccc(-n2c(=O)/c(=C\c3cccs3)s/c2=C(/C#N)C(=O)NCCN2CCOCC2)cc1	-11	0	3	-177
Cc1cccc(C(=O)N2CCc3cc(-c4nc(NC(=O)Cn5nnc6ccccc6c5=O)sc4C)ccc32)c1	1	52*	-3	.
COc1cc(CN(CC2CCCO2)C(=O)c2cccs2)cc(OC)c1OC (stereo unspecified)	-1	-3	-30	26*
CCc1nc2ccc(C(=O)Nc3cccc(NS(C)(=O)=O)c3)cn2c1N(CC)Cc1cccc(Br)c1	.	.	.	-3
N#Cc1c(NC(=O)/C=C/C(=O)O)sc2c1CCN(Cc1ccccc1)C2	-29*	69*	-11	-149
CCOC(=O)COc1ccc(S(=O)(=O)Nc2ccc3c(c2)OCO3)cc1	1	12	48*	2
CCn1c(COc2cc(C)cc(C)c2)nnc1SCC(=O)N1CCN(c2ccccc2)CC1	-1	1	-4	13
SMILES	MEX-5 binding	HCV core dimer	DNA FID counter	NRP1-CendR mod
CCOC(=O)c1c(-c2ccc(C)o2)csc1NC(=O)CSc1nncs1	0	13	-12	-16
Cc1ccc(NC(=O)COc2ccc(/C=C3/SC(=Nc4ccccc4)N(Cc4cccnc4)C3=O)cc2)cc1	-60*	13	-1	-40
CC1(C(=O)Nc2cnc3ccccc3c2)CCN1Cc1ccccc1OC(F)F (stereo unspecified)	.	.	.	-8
O=C(c1ccccc1-c1ccccc1)N1CCCCC1	0	-3	-18	23*
Cc1ccnc(NC(c2cccnc2)c2ccc3cccnc3c2O)c1 (stereo unspecified)	1	0	-8	-2
Cc1cnc(C(=O)OCC(=O)Nc2sc3c(c2C#N)CCC3)cn1	-2	6	.	38*
CCOC(=O)c1c(C)oc2c1c(C=NCCC(=O)O)c(O)c1ccccc12	-9	-2	-13	26*
Fc1ccc(Nc2ccnc(Nc3ccc(F)cc3)n2)cc1	2	-7	39*	-3
O=C1c2ccccc2C(=O)N1CCCn1c2ccc(Cl)cc2c2nc3ccccc3nc21	.	.	.	4
O=C(CN1C2=NCCN2c2ccccc21)N1CCOCC1	1	-2	-2	.
CC#CCN(Cc1ccco1)C(=O)C1CCC(=O)N(CCc2cccc(F)c2)C1 (stereo unspecified)	.	.	.	-6
C[C@@H]1CCCCO[C@H](CN(C)C(=O)c2ccccc2)[C@@H](C)CN([C@H](C)CO)C(=O)c2cc(NC(=O)c3ccncc3)ccc2O1	.	.	.	-8
Cc1cc(C)c(C#N)c(N2CCN(CCOc3ccc(Cl)cc3)CC2)n1	-4	-7	5	27*
CC(=NC1CC1)c1c(-c2ccccc2)[nH]n(-c2nc3ccccc3s2)c1=O	0	9	-10	-6
COc1cccc(C2/C(=C(/O)c3ccccc3)C(=O)C(=O)N2CCCC(=O)O)c1 (stereo unspecified)	.	.	-1	29*
CCCNC(=O)Cn1c(=O)/c(=C\c2ccc(-c3cccc([N+](=O)[O-])c3)o2)s/c1=C\C(=O)C(C)(C)C	-2	57*	-3	121
O=C1C2CC=C(Cl)CC2C(=O)N1CC1OCCc2ccccc21 (stereo unspecified)	-7	4	-7	5
Cc1ccc2sc(NNC(=O)c3cc(=O)c4ccccc4o3)nc2c1C	-64*	-19	-12	-28
CSCC[C@@H](C(=O)NCc1cccs1)N1Cc2ccccc2C1=O	-1	-6	-12	21*
O=C(CSc1nnc(CN2CCOCC2)n1-c1ccc(Cl)cc1)N1CCc2ccccc21	0	-1	-4	9
COC(=O)[C@]12CCCCC=C1N(Cc1ccco1)C(=O)[C@H](CC(=O)N1CCCCC1)C2	.	.	.	11
CCOC(=O)C(C(=O)OCC)C(Nc1ccccc1)c1ccccc1 (stereo unspecified)	2	-4	-3	-8
S=C(Nc1cccc2ccccc12)NN1CCOCC1	2	3	-5	25*
